# From ChEMBL document CHEMBL1148485, “Synthesis and biological evaluation of new selective cytotoxic cyclolignans derived from podophyllotoxin” (J Med Chem, 2004)
# Tests used:
# [1] = test system: A549; test: In vitro cytotoxicity against A-549 (human lung carcinoma) cell line.; type: functional, cell-based; conditions: Homo sapiens, A549
# [2] = test system: SK-MEL-28; test: Tested in vitro for antineoplastic activity against MEL-28 (human melanoma) tumor cell line; type: functional, cell-based
# Method in brief: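 MEL-28 cells seeded at 2 × 10^4 cells/well in MEM–10% FCS containing graded compound concentrations. Incubated 4 days at 37 °C, 10% CO2, 98% humidity. Stained with crystal violet and inhibition judged against untreated controls, which were kept in exponential growth. Mean of duplicate wells.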
# [3] = test system: HT-29; test: In vitro cytotoxicity against HT-29 (human colon carcinoma) cell line.; type: functional, cell-based; conditions: Homo sapiens, HT-29
# [4] = test system: HeLa; test: Tested for effect of compound on G0/G1 cell cycle phase and apoptosis in HeLa cells at a dose of 10E-8 for 24 hr; type: functional, Homo sapiens
# Method in brief: (§1)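 HeLa cells were grown in DMEM with 10% heat-inactivated FCS and 2 mM L-glutamine at 37 °C in 5% CO2. They were exposed to 10^-6 to 10^-8 M for 24, 48 or 72 h. Then (3-5)×10^5 cells were fixed overnight in 70% ethanol at 4 °C, PBS-washed, and given 1 mg/mL RNase A plus 20 µg/mL propidium iodide for 1 h at room temperature. DNA content was read by flow cytometry. Sub-G1 (hypodiploid) % counted as apoptotic. Untreated controls were run in parallel. Representative of three independent experiments.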
# [5] = test system: HeLa; test: Tested for effect of compound on G2/M cell cycle phase and apoptosis in HeLa cells at a dose of 10E-6 for 48 hr; type: functional, Homo sapiens; method in brief: as §1
# [6] = test system: HeLa; test: Tested for effect of compound on G0/G1 cell cycle phase and apoptosis in HeLa cells at a dose of 10E-6 for 72 hr; type: functional, Homo sapiens; method in brief: as §1
# [7] = test system: HeLa; test: Tested for effect of compound on G0/G1 cell cycle phase and apoptosis in HeLa cells at a dose of 10E-8 for 48 hr; type: functional, Homo sapiens; method in brief: as §1
# [8] = test system: HeLa; test: Tested for effect of compound on S cell cycle phase and apoptosis in HeLa cells at a dose of 10E-8 for 72 hr; type: functional, Homo sapiens
# Method in brief: (§2)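 HeLa cells grown in DMEM with 10% heat-inactivated FCS, 2 mM L-glutamine, penicillin and gentamicin at 37 °C, 5% CO2. Exposed to compound at 10^-6 to 10^-8 M for 24, 48 or 72 h, untreated controls run in parallel. (3-5) × 10^5 cells fixed overnight in 70% ethanol at 4 °C, then RNase A plus propidium iodide. Phase fractions measured by flow cytometry, with sub-G1 (hypodiploid) cells counted as apoptotic. Three independent experiments.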
# [9] = test system: P388; test: Tested in vitro for antineoplastic activity against P-388 (lymphoid neoplasm from DBA/2 mouse) tumor cell line; type: functional, cell-based
# Method in brief: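 P-388 cells seeded at 1 × 10^4 cells/well in MEM–10% FCS containing graded compound concentrations. Incubated 4 days at 37 °C, 10% CO2, 98% humidity. Inhibition scored by inverted microscopy against untreated controls, which were kept in exponential growth. Mean of duplicate wells.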
# [10] = test system: HeLa; test: Tested for effect of compound on S cell cycle phase and apoptosis in HeLa cells at a dose of 10E-7 for 72 hr; type: functional, Homo sapiens; method in brief: as §2
# [11] = test system: HeLa; test: Tested for effect of compound on G0/G1 cell cycle phase and apoptosis in HeLa cells at a dose of 10E-6 for 48 hr; type: functional, Homo sapiens; method in brief: as §1
# [12] = test system: HeLa; test: Tested for effect of compound on Sub-G1 cell cycle phase and apoptosis in HeLa cells at a dose of 10E-7 for 24 hr; type: functional, Homo sapiens; method in brief: as §2
# [13] = test system: HeLa; test: Tested for effect of compound on G0/G1 cell cycle phase and apoptosis in HeLa cells at a dose of 10E-8 for 72 hr; type: functional, Homo sapiens; method in brief: as §1
# [14] = test system: HeLa; test: Tested for effect of compound on G2/M cell cycle phase and apoptosis in HeLa cells at a dose of 10E-7 for 24 hr; type: functional, Homo sapiens; method in brief: as §2
# [15] = test system: HeLa; test: Tested for effect of compound on S cell cycle phase and apoptosis in HeLa cells at a dose of 10E-8 for 24 hr; type: functional, Homo sapiens; method in brief: as §2
# [16] = Selectivity index is the ratio of IC50 of P-388 cell line to that of HT-29; type: functional
# [17] = test system: HeLa; test: Tested for effect of compound on Sub-G1 cell cycle phase and apoptosis in HeLa cells at a dose of 10E-7 for 48 hr; type: functional, Homo sapiens; method in brief: as §2
# [18] = test system: HeLa; test: Tested for effect of compound on G0/G1 cell cycle phase and apoptosis in HeLa cells at a dose of 10E-7 for 24 hr; type: functional, Homo sapiens; method in brief: as §1
# [19] = test system: HeLa; test: Tested for effect of compound on S cell cycle phase and apoptosis in HeLa cells at a dose of 10E-7 for 24 hr; type: functional, Homo sapiens; method in brief: as §2
# [20] = test system: HeLa; test: Tested for effect of compound on Sub-G1 cell cycle phase and apoptosis in HeLa cells at a dose of 10E-6 for 72 hr; type: functional, Homo sapiens; method in brief: as §2
# [21] = test system: HeLa; test: Tested for effect of compound on Sub-G1 cell cycle phase and apoptosis in HeLa cells at a dose of 10E-8 for 24 hr; type: functional, Homo sapiens; method in brief: as §2
# [22] = test system: HeLa; test: Tested for effect of compound on Sub-G1 cell cycle phase and apoptosis in HeLa cells at a dose of 10E-6 for 48 hr; type: functional, Homo sapiens; method in brief: as §2
# [23] = test system: HeLa; test: Tested for effect of compound on G2/M cell cycle phase and apoptosis in HeLa cells at a dose of 10E-7 for 48 hr; type: functional, Homo sapiens; method in brief: as §2
# [24] = test system: HeLa; test: Tested for effect of compound on G0/G1 cell cycle phase and apoptosis in HeLa cells at a dose of 10E-7 for 48 hr; type: functional, Homo sapiens; method in brief: as §1
# [25] = test system: HeLa; test: Tested for effect of compound on G2/M cell cycle phase and apoptosis in HeLa cells at a dose of 10E-7 for 72 hr; type: functional, Homo sapiens; method in brief: as §2
# [26] = test system: HeLa; test: Tested for effect of compound on S cell cycle phase and apoptosis in HeLa cells at a dose of 10E-6 for 24 hr; type: functional, Homo sapiens; method in brief: as §2
# [27] = test system: HeLa; test: Tested for effect of compound on S cell cycle phase and apoptosis in HeLa cells at a dose of 10E-6 for 72 hr; type: functional, Homo sapiens; method in brief: as §2
# [28] = test system: HeLa; test: Tested for effect of compound on G2/M cell cycle phase and apoptosis in HeLa cells at a dose of 10E-8 for 72 hr; type: functional, Homo sapiens; method in brief: as §2
# [29] = test system: HeLa; test: Tested for effect of compound on S cell cycle phase and apoptosis in HeLa cells at a dose of 10E-7 for 48 hr; type: functional, Homo sapiens; method in brief: as §2
# [30] = test system: HeLa; test: Tested for effect of compound on S cell cycle phase and apoptosis in HeLa cells at a dose of 10E-6 for 48 hr; type: functional, Homo sapiens; method in brief: as §2
# [31] = test system: HeLa; test: Tested for effect of compound on Sub-G1 cell cycle phase and apoptosis in HeLa cells at a dose of 10E-7 for 72 hr; type: functional, Homo sapiens; method in brief: as §2
# [32] = test system: HeLa; test: Tested for effect of compound on G2/M cell cycle phase and apoptosis in HeLa cells at a dose of 10E-8 for 48 hr; type: functional, Homo sapiens; method in brief: as §2
# [33] = test system: HeLa; test: Tested for effect of compound on G0/G1 cell cycle phase and apoptosis in HeLa cells at a dose of 10E-7 for 72 hr; type: functional, Homo sapiens; method in brief: as §1
# [34] = test system: HeLa; test: Tested for effect of compound on G0/G1 cell cycle phase and apoptosis in HeLa cells at a dose of 10E-6 for 24 hr; type: functional, Homo sapiens; method in brief: as §1
# [35] = test system: HeLa; test: Tested for effect of compound on G2/M cell cycle phase and apoptosis in HeLa cells at a dose of 10E-8 for 24 hr; type: functional, Homo sapiens; method in brief: as §2
# [36] = test system: HeLa; test: Tested for effect of compound on Sub-G1 cell cycle phase and apoptosis in HeLa cells at a dose of 10E-8 for 48 hr; type: functional, Homo sapiens; method in brief: as §2
# [37] = test system: HeLa; test: Tested for effect of compound on Sub-G1 cell cycle phase and apoptosis in HeLa cells at a dose of 10E-8 for 72 hr; type: functional, Homo sapiens; method in brief: as §2
# [38] = test system: HeLa; test: Tested for effect of compound on Sub-G1 cell cycle phase and apoptosis in HeLa cells at a dose of 10E-6 for 24 hr; type: functional, Homo sapiens; method in brief: as §2
# [39] = test system: HeLa; test: Tested for effect of compound on G2/M cell cycle phase and apoptosis in HeLa cells at a dose of 10E-6 for 24 hr; type: functional, Homo sapiens; method in brief: as §1
# [40] = test system: HeLa; test: Tested for effect of compound on G2/M cell cycle phase and apoptosis in HeLa cells at a dose of 10E-6 for 72 hr; type: functional, Homo sapiens; method in brief: as §2
# [41] = test system: HeLa; test: Tested for effect of compound on S cell cycle phase and apoptosis in HeLa cells at a dose of 10E-8 for 48 hr; type: functional, Homo sapiens; method in brief: as §2
smiles,measurement,setting,value
COC(=O)[C@@H]1C(/C=N/c2ccccc2O)=Cc2cc3c(cc2C1c1cc(OC)c(OC)c(OC)c1)OCO3 (stereo not given in full),IC50,[1],> 9700 nM
same,IC50,[2],> 9700 nM
same,IC50,[3],970 nM
COC(=O)[C@@H]1C(/C=N/c2ccc(OC)cc2)=Cc2cc3c(cc2C1c1cc(OC)c(OC)c(OC)c1)OCO3 (stereo not given in full),Activity,[4],55.1%
same,IC50,[1],94 nM
same,Activity,[5],47.8%
same,Activity,[6],19.4%
same,Activity,[7],57.5%
same,Activity,[8],11.4%
same,IC50,[9],940 nM
same,Activity,[10],13.6%
same,Activity,[11],20.9%
same,Activity,[12],1.6%
same,Activity,[13],59.3%
same,Activity,[14],46.1%
same,Activity,[15],15.3%
same,Selectivity index,[16],100
same,Activity,[17],5.2%
same,Activity,[18],33.5%
same,Activity,[19],18.8%
same,Activity,[20],49.4%
same,Activity,[21],1.4%
same,Activity,[22],25.3%
same,IC50,[3],9.4 nM
same,Activity,[23],80.9%
same,Activity,[24],7.7%
same,Activity,[25],24.2%
same,Activity,[26],5.3%
same,Activity,[27],20.8%
same,Activity,[28],26.6%
same,Activity,[29],6.2%
same,Activity,[30],6%
same,Activity,[31],27.1%
same,Activity,[32],25.5%
same,Activity,[33],35.1%
same,Activity,[34],2%
same,Activity,[35],28.2%
same,Activity,[36],1.9%
same,Activity,[37],2.7%
same,Activity,[38],1.9%
same,Activity,[39],90.8%
same,Activity,[40],10.4%
same,Activity,[41],15.1%
COC(=O)[C@@H]1C(/C=N/c2cncnc2N)=Cc2cc3c(cc2C1c1cc(OC)c(OC)c(OC)c1)OCO3 (stereo not given in full),IC50,[1],23 nM
same,IC50,[2],1000 nM
same,IC50,[9],1900 nM
same,Selectivity index,[16],83
same,IC50,[3],23 nM
CC/N=C/C1=Cc2c(cc3c(c2OC)OCO3)C(c2cc(OC)c(OC)c(OC)c2)[C@@H]1C(=O)OC (stereo not given in full),IC50,[1],> 10000 nM
same,IC50,[2],1000 nM
same,IC50,[3],100 nM
COC(=O)[C@@H]1C(C=O)=Cc2c(cc3c(c2OC)OCO3)[C@H]1c1cc(OC)c(OC)c(OC)c1,IC50,[1],220 nM
same,IC50,[9],1100 nM
same,Selectivity index,[16],55
same,IC50,[3],20 nM
CCCCCC/N=C/C1=Cc2cc3c(cc2C(c2cc(OC)c(OC)c(OC)c2)[C@@H]1C(=O)OC)OCO3 (stereo not given in full),IC50,[1],200 nM
same,IC50,[2],490 nM
same,IC50,[9],2000 nM
same,Selectivity index,[16],100
same,IC50,[3],20 nM
COC(=O)[C@@H]1C(/C=N/C2CCCCC2)=Cc2cc3c(cc2C1c1cc(OC)c(OC)c(OC)c1)OCO3 (stereo not given in full),IC50,[1],250 nM
same,IC50,[2],490 nM
same,IC50,[9],2000 nM
same,Selectivity index,[16],80
same,IC50,[3],25 nM
